The target in experiment [1] is TEAD3-YAP1 (Homo sapiens) (UniProt P46937+Q99594). In words: Covalent inhibition of TEAD3 (210 to 427 residues) (unknown origin) expressed in Escherichia coli BL21 (DE3) cells/FAM-labelled YAP1 (60 to 99 residues)(unknown origin) protein-protein interaction assessed as protein-compound adduct formation at 100 uM incubated for 24 hrs at 4 degree C followed by mass spectrometry analysis. A digest of the protocol:
(§1)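 Intact-protein MS: 2.5 μM protein (TEAD4 217–434 with GST cleaved, TEAD4C367S, TEAD1 209–426, TEAD2 217–447 or TEAD3 210–427) incubated with 100 μM compound in PBS for 24 h at 4 °C. Samples were centrifuged to remove precipitate, desalted on a C3 reverse-phase column with a water/acetonitrile 0.1% formic acid gradient, and masses were read by Q-TOF. Adduct peaks were reported as percent.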

The species named for a further experiment is Homo sapiens. As to the kind of experiment: Covalent inhibition of GST-tagged TEAD4 C367S mutant (unknown origin) expressed in Escherichia coli BL21 (DE3)/FAM-labelled YAP1 (60 to 99 residues)(unknown origin) protein-protein interaction assessed as protein-compound adduct formation at 100 uM incubated for 24 hrs at 4 degree C followed by mass spectrometry analysis. A digest of the protocol:
as §1

The target of experiment [2] is T1, YAP1-TEAD4 (Homo sapiens, UniProt Q15561). As to the kind of experiment: Inhibition of GST-tagged TEAD4 (217 to 434 residues) (unknown origin) expressed in Escherichia coli BL21 (DE3) cells/FAM-labelled YAP1 (60 to 99 residues)(unknown origin) protein-protein interaction preincubated for 0.5 hrs at 4 degree C with TEAD4 followed by fluorescent labelled YAP1 addition by fluorescence polarization assay. A digest of the protocol:
(§2)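 Time-course FP: 64 nM TEAD4 was preincubated with varying compound concentrations for 0.5, 6, 24 or 48 h at 4 °C in PBS with 0.01% Triton X-100. 16 nM FAM-YAP1 60–99 peptide was then added and polarization read at 485/535 nm, n = 2. Inhibition was taken relative to no-compound and no-protein controls.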
(In general: In fluorescence polarisation assays a small probe gives low polarisation when free and higher when bound to something large.)

The target of experiment [3] is T2, YAP1-TEAD4 (Homo sapiens) (UniProt P46937+Q15561). As to the kind of experiment: Covalent inhibition of GST-tagged TEAD4 (217 to 434 residues) (unknown origin) expressed in Escherichia coli BL21 (DE3) cells/FAM-labelled YAP1 (60 to 99 residues)(unknown origin) protein-protein interaction assessed as protein-compound adduct formation by measuring reaction half life at 100 uM incubated for 0.5 to 6 hrs at 4 degree C followed by mass spectrometry analysis. The conditions noted are these: time 0.5-6 hrs. A digest of the protocol: (§3)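 Kinetics by MS: 2.5 μM TEAD4 was incubated at 4 °C with 3.1–100 μM compound. Aliquots were quenched with 0.1 M formic acid at set times from 0.5 h upward and analysed by whole-protein MS. Adduct relative to unreacted protein was fit to 100×(1−e^(−kobs·t)) to give kobs. kobs versus concentration was fit hyperbolically for kinact and KI, or linearly for kinact/KI where no plateau was reached.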

Experiment [4] has as its target T2, YAP1-TEAD4 (Homo sapiens). As to the kind of experiment: Covalent inhibition of GST-tagged TEAD4 (217 to 434 residues) (unknown origin) expressed in Escherichia coli BL21 (DE3) cells/FAM-labelled YAP1 (60 to 99 residues)(unknown origin) protein-protein interaction assessed as protein-compound adduct formation by second order rate constant, kinact/ki ratio at 100 uM incubated for 0.5 to 6 hrs at 4 degree C followed by mass spectrometry analysis. The conditions noted are these: time 0.5-6 hrs. In a few lines: as §3

Experiment [5] has as its target Transcriptional coactivator YAP1/Transcriptional enhancer factor TEF-1 (Homo sapiens) (UniProt P46937+P28347). As to the kind of experiment: Covalent inhibition of TEAD1 (209 to 426 residues) (unknown origin) expressed in Escherichia coli BL21 (DE3) cells/FAM-labelled YAP1 (60 to 99 residues)(unknown origin) protein-protein interaction assessed as protein-compound adduct formation at 100 uM incubated for 24 hrs at 4 degree C followed by mass spectrometry analysis. In a few lines:
as §1

The target in experiment [6] is T3, TEAD2-YAP1 (Homo sapiens) (UniProt P46937+Q15562). As to the kind of experiment: Covalent inhibition of TEAD2 (217 to 447 residues) (unknown origin) expressed in Escherichia coli BL21 (DE3) cells/FAM-labelled YAP1 (60 to 99 residues)(unknown origin) protein-protein interaction assessed as protein-compound adduct formation at 100 uM incubated for 24 hrs at 4 degree C followed by mass spectrometry analysis. In a few lines:
as §1

Experiment [7] addresses T3, TEAD2-YAP1 (Homo sapiens). As to the kind of experiment: Inhibition of TEAD2 (217 to 447 residues) (unknown origin) expressed in Escherichia coli BL21 (DE3) cells/FAM-labelled YAP1 (60 to 99 residues)(unknown origin) protein-protein interaction assessed as maximum inhibition at 50 uM preincubated for 24 hrs at 4 degree C with compound followed by fluorescent labelled YAP1 addition by fluorescence polarization assay. A digest of the protocol:
(§4)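 FP: 64 nM TEAD4, TEAD4C367S, TEAD2 or TEAD3, or 250 nM TEAD1, was preincubated with compound for 24 h at 4 °C in PBS with 0.01% Triton X-100. FAM-YAP1 60–99 peptide (disulfide-crosslinked) was then added at 16 nM final. Polarization was read at ex 485/em 535 nm. Percent inhibition was taken relative to no-compound and no-protein controls. The single-point primary screen used 50 μM.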

Experiment [8] addresses T2, YAP1-TEAD4 (Homo sapiens). In words: Covalent inhibition of GST-tagged TEAD4 (217 to 434 residues) (unknown origin) expressed in Escherichia coli BL21 (DE3) cells/FAM-labelled YAP1 (60 to 99 residues)(unknown origin) protein-protein interaction assessed as second protein-compound adduct formation at 100 uM incubated for 24 hrs at 4 degree C followed by mass spectrometry analysis. In a few lines: as §1

In experiment [9] the target is T1, YAP1-TEAD4. As to the kind of experiment: Inhibition of GST-tagged TEAD4 (217 to 434 residues) (unknown origin) expressed in Escherichia coli BL21 (DE3) cells/FAM-labelled YAP1 (60 to 99 residues)(unknown origin) protein-protein interaction preincubated for 6 hrs at 4 degree C with TEAD4 followed by fluorescent labelled YAP1 addition by fluorescence polarization assay. In a few lines: as §2

Experiment [10] deals with T2, YAP1-TEAD4 (Homo sapiens). In words: Covalent inhibition of GST-tagged TEAD4 (217 to 434 residues) (unknown origin) expressed in Escherichia coli BL21 (DE3) cells/FAM-labelled YAP1 (60 to 99 residues)(unknown origin) protein-protein interaction assessed as additional protein-compound adduct formation at 100 uM incubated for 24 hrs at 4 degree C followed by mass spectrometry analysis. A digest of the protocol: as §1

For experiment [11], the target named is T3, TEAD2-YAP1 (Homo sapiens). As to the kind of experiment: Inhibition of TEAD2 (217 to 447 residues) (unknown origin) expressed in Escherichia coli BL21 (DE3) cells/FAM-labelled YAP1 (60 to 99 residues)(unknown origin) protein-protein interaction preincubated for 24 hrs at 4 degree C with compound followed by fluorescent labelled YAP1 addition by fluorescence polarization assay. A digest of the protocol: as §4

Active and inactive are the calls of the source. The rule behind the calls is not given here.

The values below come from ChEMBL document CHEMBL5329172, “Chloroacetamide fragment library screening identifies new scaffolds for covalent inhibition of the TEAD·YAP1 interaction” (RSC Med Chem, 2023).

Chain of Transcriptional coactivator YAP1/Transcriptional enhancer factor TEF-1 (Homo sapiens) (P28347 whole entry, looked up, the tested form may be a part): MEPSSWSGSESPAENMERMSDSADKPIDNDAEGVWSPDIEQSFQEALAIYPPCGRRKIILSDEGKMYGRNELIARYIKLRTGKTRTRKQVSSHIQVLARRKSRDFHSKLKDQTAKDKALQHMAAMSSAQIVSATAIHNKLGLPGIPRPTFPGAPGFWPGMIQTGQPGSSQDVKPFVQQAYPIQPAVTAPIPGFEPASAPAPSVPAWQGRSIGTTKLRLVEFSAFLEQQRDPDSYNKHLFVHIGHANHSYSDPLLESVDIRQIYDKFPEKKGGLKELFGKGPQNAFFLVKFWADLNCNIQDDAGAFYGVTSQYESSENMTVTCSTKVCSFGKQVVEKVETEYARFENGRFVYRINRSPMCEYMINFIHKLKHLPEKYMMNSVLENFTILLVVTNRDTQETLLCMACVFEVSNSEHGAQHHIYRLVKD
Chain of Transcriptional coactivator YAP1/Transcriptional enhancer factor TEF-1 (Homo sapiens) (P46937 whole entry, looked up, the tested form may be a part): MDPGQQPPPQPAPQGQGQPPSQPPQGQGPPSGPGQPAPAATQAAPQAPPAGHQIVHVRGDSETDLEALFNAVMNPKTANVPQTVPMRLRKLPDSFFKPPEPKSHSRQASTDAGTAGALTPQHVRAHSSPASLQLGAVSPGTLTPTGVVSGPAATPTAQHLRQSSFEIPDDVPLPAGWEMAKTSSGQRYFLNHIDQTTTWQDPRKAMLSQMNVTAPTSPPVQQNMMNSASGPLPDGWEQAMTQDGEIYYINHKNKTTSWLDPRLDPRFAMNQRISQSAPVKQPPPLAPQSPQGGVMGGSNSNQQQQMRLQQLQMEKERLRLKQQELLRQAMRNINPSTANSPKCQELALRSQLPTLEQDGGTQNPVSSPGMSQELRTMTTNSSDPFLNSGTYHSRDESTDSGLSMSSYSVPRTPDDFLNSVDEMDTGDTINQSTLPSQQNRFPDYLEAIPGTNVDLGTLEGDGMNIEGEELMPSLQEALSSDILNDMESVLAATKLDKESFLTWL
T3 sequence (P46937 whole entry, looked up, the tested form may be a part): as above
T3 sequence (Q15562 whole entry, looked up, the tested form may be a part): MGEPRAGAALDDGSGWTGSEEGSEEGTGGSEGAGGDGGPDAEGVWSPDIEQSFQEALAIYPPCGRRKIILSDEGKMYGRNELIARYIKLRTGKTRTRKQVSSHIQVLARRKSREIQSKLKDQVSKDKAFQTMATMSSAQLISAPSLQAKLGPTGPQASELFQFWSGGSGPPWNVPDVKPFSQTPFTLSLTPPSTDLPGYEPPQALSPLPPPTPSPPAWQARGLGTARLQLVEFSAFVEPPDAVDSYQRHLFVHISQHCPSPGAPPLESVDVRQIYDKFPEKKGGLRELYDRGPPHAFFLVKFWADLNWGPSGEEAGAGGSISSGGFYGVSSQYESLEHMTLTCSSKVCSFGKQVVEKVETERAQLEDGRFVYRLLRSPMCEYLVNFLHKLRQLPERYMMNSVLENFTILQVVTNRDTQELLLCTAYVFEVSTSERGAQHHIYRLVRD
T1 sequence (P46937 whole entry, the tested form may be a part): as the sequence (P46937 whole entry, looked up, the tested form may be a part) above
T1 sequence (Q15561 whole entry, the tested form may be a part): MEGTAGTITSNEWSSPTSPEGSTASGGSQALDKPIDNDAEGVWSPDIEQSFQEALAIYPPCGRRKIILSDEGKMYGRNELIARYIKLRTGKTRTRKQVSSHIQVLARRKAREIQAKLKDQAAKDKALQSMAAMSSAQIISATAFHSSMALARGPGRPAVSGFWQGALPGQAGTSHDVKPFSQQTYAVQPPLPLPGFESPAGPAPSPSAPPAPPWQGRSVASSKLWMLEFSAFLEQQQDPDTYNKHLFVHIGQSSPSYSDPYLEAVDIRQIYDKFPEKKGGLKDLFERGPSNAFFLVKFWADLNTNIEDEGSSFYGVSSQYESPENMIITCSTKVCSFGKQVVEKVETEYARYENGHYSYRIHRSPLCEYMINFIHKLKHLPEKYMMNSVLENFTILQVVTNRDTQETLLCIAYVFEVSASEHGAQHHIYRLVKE
Chain of TEAD3-YAP1 (Homo sapiens) (P46937 whole entry, looked up, the tested form may be a part): as the sequence (P46937 whole entry, looked up, the tested form may be a part) above
Chain of TEAD3-YAP1 (Homo sapiens) (Q99594 whole entry, looked up, the tested form may be a part): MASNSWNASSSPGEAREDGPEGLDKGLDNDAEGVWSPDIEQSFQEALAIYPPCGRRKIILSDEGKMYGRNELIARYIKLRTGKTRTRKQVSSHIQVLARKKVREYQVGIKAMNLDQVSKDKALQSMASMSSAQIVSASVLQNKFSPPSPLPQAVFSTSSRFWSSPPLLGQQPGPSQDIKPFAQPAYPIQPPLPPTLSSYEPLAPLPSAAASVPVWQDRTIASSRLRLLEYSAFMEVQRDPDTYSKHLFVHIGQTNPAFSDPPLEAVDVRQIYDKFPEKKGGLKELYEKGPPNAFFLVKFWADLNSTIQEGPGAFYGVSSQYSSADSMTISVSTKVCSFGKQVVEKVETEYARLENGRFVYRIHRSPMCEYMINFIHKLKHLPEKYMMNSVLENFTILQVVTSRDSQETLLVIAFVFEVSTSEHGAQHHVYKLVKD

In the case of `COc1cccc(C2CC(Cc3cccs3)=NN2C(=O)CCl)c1OC` (stereo not given), the inhibition result in experiment [1], in experiment [5] and in experiment [6] was “Active” in each case. Further, in the experiment filed under Homo sapiens, the inhibition entry is “inactive”. Also, the IC50 – broadly, the concentration that inhibits the measured activity by half – against YAP1-TEAD4 [2] was 23.6 µM; against YAP1-TEAD4 [9] it was 10.2 µM. In addition, the T1/2 in experiment [3] stood at 0.6 h. In addition, the Ratio in experiment [4] is 8.3 M⁻¹ s⁻¹. Moreover, the Imax in [7] turned out to be 35%. Further, the percent second protein-compound adduct in [8] came to 15%.
Regarding `Cc1ccc(C2=NN(C(=O)CCl)C(c3ccco3)C2)cc1` (stereo not given), in the experiment listed under Homo sapiens, the inhibition result is “inactive”. The values for the IC50 against YAP1-TEAD4 [2] and against YAP1-TEAD4 [9] were 18.1 µM and 5.9 µM, respectively. The Ratio in experiment [4] amounted to 13.5 M⁻¹ s⁻¹. Also, the inhibition result in [5] and in experiment [6] was “Active” throughout. Besides, the Imax in [7] was 29%. The percent second protein-compound adduct in experiment [8] is 15%.
With `CCS(=O)(=O)Oc1ccc(CN(Cc2ccc(F)cc2)C(=O)CCl)cc1`, the percent protein-compound adduct formation in experiment [10] came to 20%. Besides, the inhibition result in the experiment filed under Homo sapiens is “inactive”. Also, the T1/2 in experiment [3] was determined as 3.3 h. Further, in experiment [4], the Ratio was found to be 1.3 M⁻¹ s⁻¹. The inhibition result in [5] is “Active”. For the same compound, in experiment [7], the Imax is 22%. In experiment [8], the percent second protein-compound adduct was 11%. This compound also registered an IC50 at YAP1-TEAD4 [9] of 54.5 µM.
Consider `O=C(NCCc1ccccc1)C(c1cccs1)N(C(=O)CCl)c1cccc(Cl)c1` (stereo not given), for which, in experiment [10], the percent protein-compound adduct formation was 17%. The inhibition result (in the experiment filed under Homo sapiens; in experiment [11]) was “inactive” throughout. In addition, the IC50 at YAP1-TEAD4 [2] was 9.7 µM; at YAP1-TEAD4 [9], 4.6 µM. Also, in experiment [3], the T1/2 was determined as 2.2 h. Moreover, in [4], the Ratio is 5.1 M⁻¹ s⁻¹. The inhibition entry in [5] is “Active”. In addition, the percent second protein-compound adduct in experiment [8] was found to be 18%.
